Data set [1] is described as follows: Efflux ratio of permeability in MDCK cells. As to conditions: dog. Type of data set: ADME, cell-based, Canis lupus familiaris. The procedure, abridged:
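Permeability measured across a confluent MDCK cell monolayer, with the efflux ratio reported alongside the permeability value.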

Data set [2] addresses Serine/threonine-protein kinase PLK4 (Homo sapiens) (UniProt O00444). Description: Inhibition of partial length human PLK4 expressed in mammalian system at 1 uM. The procedure, abridged: (§1)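 Single-concentration screen across a panel of 97 kinases, with the test compound at 1 uM.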
Data set [3] addresses Cyclin-dependent kinase 7 (Homo sapiens) (UniProt P50613). The data set can be described thus: Inhibition of partial length human CDK7 expressed in mammalian system at 1 uM. Summed up: (§2)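 Single-point screen within a 97-kinase profiling panel, with the test compound at 1 µM.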
Data set [4] concerns the target Epidermal growth factor receptor (Homo sapiens) (UniProt P00533). Description: Inhibition of partial length human EGFR expressed in bacterial system at 1 uM. Summed up:
as §2

For data set [5], the target named is MAP kinase-interacting serine/threonine-protein kinase 2 (Homo sapiens) (UniProt Q9HBH9). Description: Inhibition of partial length human MKNK2 expressed in mammalian system at 1 uM. Summed up:
as §1

For data set [6], the target named is Platelet-derived growth factor receptor beta (Homo sapiens) (UniProt P09619). The data set can be described thus: Inhibition of partial length human PDGFRbeta expressed in bacterial system at 1 uM. The procedure, abridged: as §1
In data set [7] the target is Serine/threonine-protein kinase PAK 2 (Homo sapiens) (UniProt Q13177). The data set can be described thus: Inhibition of partial length human PAK2 expressed in bacterial system at 1 uM. Summed up: as §1
Data set [8] deals with Atypical kinase COQ8A, mitochondrial (Homo sapiens) (UniProt Q8NI60). Description: Inhibition of partial length human ADCK3 expressed in bacterial system at 1 uM. The procedure, abridged:
as §2

Data set [9] concerns the target Cyclin-dependent kinase 16 (Homo sapiens) (UniProt Q00536). The data set can be described thus: Inhibition of partial length human PCTK1 expressed in mammalian system at 1 uM. Summed up: as §1
The target in data set [10] is Tyrosine-protein kinase ABL1 (Homo sapiens) (UniProt P00519). Description: Inhibition of partial length human ABL1 phosphorylation expressed in mammalian system at 1 uM. Summed up: as §2
Data set [11] concerns the target Vascular endothelial growth factor receptor 2 (Homo sapiens) (UniProt P35968). Description: Inhibition of partial length human VEGFR2 expressed in mammalian system at 1 uM. The procedure, abridged: as §1
Data set [12] has as its target Testis-specific serine/threonine-protein kinase 1 (Homo sapiens) (UniProt Q9BXA7). The data set can be described thus: Inhibition of partial length human TSSK1B expressed in bacterial system at 1 uM. Summed up:
as §1

For data set [13], the target named is Non-receptor tyrosine-protein kinase TYK2 (Homo sapiens) (UniProt P29597). The data set can be described thus: Inhibition of partial length human TYK2 JH1catalytic domain expressed in mammalian system at 1 uM. The procedure, abridged: as §1

The source made the active and inactive calls. No cut-off for these calls is given here.

Non-receptor tyrosine-protein kinase TYK2 (Homo sapiens), sequence (P29597 whole entry, the tested form may be a part): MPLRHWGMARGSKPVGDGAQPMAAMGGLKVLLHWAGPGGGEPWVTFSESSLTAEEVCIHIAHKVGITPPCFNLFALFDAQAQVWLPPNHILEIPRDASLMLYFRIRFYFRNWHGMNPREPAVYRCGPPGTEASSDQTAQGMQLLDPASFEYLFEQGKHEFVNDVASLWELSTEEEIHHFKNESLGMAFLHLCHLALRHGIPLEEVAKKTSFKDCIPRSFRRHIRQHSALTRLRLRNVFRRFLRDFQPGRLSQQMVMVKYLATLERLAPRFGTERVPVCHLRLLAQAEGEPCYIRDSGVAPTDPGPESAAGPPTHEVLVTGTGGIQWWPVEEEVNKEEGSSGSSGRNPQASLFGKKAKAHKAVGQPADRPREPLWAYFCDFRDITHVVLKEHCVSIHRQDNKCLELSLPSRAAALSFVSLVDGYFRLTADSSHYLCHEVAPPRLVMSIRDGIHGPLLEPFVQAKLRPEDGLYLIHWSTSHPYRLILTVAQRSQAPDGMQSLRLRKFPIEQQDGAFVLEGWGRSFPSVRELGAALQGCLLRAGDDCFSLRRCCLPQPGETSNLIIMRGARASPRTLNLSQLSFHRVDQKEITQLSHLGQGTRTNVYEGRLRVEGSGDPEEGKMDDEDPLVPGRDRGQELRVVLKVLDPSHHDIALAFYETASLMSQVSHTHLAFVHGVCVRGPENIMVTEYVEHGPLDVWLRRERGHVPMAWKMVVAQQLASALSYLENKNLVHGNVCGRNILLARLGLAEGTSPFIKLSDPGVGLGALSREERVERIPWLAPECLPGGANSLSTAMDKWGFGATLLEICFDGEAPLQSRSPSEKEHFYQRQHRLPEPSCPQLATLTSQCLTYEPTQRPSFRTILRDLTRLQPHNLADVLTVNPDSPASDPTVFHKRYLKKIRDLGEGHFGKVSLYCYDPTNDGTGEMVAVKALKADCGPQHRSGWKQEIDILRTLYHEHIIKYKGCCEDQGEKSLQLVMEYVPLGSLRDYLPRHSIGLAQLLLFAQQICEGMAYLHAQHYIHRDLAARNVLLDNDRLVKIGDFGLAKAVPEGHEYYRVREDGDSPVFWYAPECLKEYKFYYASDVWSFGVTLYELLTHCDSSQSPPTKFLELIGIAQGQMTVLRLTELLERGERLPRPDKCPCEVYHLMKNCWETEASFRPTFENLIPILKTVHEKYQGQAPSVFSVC
Epidermal growth factor receptor (Homo sapiens), sequence (P00533 whole entry): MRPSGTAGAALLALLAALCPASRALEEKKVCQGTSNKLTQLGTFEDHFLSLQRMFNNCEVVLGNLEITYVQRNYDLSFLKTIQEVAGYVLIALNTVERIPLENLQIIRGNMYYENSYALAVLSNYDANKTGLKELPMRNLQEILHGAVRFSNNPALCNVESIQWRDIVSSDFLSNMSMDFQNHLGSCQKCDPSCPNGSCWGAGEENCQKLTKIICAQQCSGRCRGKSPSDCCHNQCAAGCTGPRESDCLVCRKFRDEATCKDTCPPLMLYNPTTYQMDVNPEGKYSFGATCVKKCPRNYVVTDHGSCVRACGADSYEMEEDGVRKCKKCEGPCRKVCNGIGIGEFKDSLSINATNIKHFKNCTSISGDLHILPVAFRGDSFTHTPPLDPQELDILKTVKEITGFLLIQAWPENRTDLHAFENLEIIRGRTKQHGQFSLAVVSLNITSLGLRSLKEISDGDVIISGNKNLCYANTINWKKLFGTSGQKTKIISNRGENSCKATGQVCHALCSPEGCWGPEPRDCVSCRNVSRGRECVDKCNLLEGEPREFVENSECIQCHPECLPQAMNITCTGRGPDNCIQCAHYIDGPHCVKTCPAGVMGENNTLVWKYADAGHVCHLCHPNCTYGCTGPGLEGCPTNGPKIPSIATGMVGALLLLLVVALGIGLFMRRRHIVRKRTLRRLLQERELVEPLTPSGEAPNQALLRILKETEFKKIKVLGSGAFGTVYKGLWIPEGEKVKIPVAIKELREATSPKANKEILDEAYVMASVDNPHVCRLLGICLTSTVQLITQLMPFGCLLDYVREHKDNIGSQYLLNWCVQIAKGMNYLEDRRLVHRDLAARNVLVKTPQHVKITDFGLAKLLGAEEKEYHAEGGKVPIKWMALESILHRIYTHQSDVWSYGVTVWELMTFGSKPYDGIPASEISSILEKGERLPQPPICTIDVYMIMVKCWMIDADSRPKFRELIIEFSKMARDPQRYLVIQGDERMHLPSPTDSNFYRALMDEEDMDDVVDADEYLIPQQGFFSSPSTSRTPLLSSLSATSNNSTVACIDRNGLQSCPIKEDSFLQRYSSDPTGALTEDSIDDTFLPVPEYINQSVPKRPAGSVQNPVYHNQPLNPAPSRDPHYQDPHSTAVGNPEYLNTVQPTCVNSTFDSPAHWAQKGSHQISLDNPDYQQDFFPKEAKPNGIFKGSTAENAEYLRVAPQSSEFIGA
Platelet-derived growth factor receptor beta (Homo sapiens), sequence (P09619 whole entry): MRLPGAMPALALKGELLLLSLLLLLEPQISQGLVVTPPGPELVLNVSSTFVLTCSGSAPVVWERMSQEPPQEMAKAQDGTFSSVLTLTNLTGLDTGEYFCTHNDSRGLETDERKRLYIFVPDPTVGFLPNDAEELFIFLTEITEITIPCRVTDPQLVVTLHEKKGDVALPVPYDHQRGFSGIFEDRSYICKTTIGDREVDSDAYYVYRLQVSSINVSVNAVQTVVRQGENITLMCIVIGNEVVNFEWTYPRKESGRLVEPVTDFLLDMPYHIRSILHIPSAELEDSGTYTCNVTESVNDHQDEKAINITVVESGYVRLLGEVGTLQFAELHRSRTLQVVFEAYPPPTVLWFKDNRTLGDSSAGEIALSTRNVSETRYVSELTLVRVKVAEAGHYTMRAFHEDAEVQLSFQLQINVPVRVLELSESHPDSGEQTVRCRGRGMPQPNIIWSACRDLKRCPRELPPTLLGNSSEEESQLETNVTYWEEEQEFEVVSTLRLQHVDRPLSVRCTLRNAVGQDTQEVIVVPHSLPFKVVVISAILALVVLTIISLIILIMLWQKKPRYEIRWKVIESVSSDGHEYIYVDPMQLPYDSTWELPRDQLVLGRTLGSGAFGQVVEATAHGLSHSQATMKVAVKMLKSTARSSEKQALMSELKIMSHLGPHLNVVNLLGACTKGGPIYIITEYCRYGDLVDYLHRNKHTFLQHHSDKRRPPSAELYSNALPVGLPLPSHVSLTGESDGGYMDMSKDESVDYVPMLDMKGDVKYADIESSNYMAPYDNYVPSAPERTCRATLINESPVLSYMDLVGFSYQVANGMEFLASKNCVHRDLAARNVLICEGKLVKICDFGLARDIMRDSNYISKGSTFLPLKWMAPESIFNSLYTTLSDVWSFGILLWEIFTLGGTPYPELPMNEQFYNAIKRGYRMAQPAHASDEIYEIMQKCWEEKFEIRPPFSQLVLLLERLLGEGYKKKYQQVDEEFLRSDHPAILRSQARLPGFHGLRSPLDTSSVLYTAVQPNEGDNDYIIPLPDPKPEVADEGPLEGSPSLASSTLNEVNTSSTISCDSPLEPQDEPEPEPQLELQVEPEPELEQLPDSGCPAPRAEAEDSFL
Vascular endothelial growth factor receptor 2 (Homo sapiens), sequence (P35968 whole entry): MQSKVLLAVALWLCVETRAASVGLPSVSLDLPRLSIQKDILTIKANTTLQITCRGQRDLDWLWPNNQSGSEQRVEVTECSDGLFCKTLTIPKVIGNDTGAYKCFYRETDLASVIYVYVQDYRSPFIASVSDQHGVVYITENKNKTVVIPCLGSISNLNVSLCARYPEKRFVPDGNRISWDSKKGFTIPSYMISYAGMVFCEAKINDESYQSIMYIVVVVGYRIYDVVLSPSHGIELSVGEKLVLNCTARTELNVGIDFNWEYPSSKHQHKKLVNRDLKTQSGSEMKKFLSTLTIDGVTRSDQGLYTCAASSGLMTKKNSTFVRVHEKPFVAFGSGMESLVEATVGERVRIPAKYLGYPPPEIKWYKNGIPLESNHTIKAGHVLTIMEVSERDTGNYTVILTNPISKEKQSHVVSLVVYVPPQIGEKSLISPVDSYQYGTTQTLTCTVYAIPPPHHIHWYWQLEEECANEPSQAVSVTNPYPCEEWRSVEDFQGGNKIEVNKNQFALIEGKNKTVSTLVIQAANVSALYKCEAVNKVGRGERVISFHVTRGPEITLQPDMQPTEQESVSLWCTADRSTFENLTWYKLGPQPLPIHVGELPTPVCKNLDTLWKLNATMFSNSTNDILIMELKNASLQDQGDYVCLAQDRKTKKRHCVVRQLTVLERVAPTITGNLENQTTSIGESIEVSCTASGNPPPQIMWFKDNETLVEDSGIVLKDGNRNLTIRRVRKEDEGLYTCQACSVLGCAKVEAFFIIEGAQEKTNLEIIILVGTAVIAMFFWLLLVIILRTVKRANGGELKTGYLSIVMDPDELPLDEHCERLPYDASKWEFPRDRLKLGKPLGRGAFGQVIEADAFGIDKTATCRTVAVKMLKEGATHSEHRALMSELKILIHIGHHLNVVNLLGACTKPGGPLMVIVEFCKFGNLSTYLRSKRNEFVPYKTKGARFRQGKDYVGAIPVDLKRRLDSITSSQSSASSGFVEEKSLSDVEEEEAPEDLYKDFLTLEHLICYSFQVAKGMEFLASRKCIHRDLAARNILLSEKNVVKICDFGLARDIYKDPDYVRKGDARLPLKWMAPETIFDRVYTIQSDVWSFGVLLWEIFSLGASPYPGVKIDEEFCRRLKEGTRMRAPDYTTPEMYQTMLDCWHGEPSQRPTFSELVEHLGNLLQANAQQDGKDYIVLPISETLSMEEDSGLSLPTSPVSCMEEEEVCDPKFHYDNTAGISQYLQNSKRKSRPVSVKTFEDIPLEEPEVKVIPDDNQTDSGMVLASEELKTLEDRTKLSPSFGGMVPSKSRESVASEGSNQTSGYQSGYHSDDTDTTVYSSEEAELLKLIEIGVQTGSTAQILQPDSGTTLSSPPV

Consider `Cc1cnc(N)nc1OCC(C)(C)CO`, for which the efflux ratio in [1] turned out to be 0.8. Also, the inhibition result in [2], in data set [3], in data set [4], in data set [5], in data set [6] and in data set [7] was “inactive” in each case. The inhibition result in [8], in data set [9], in data set [10], in [11], in [12] and in data set [13] was “inactive” in each case.

The values above are taken from ChEMBL document CHEMBL3779767, “Identification of potent and selective MTH1 inhibitors” (Bioorg Med Chem Lett, 2016).
